Consider 35 molecules from ChEMBL document CHEMBL3603810, “Discovery of Potent and Selective RSK Inhibitors as Biological Probes” (J Med Chem, 2015).

Calls of active or inactive are those of the source. No cut-off for these calls is given here.

For series [1], the target named is Ribosomal protein S6 kinase alpha-3 (Mus musculus, UniProt P18654). Description: Inhibition of RSK2 in mouse BAF cells expressing activated FGFR assessed as reduction of YB1 phosphorylation at Ser102 by electochemiluminescence assay. It is filed as cell-based. In outline:
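Cellular Ser102-phospho-YB1 ECL immunoassay in mouse BAF cells engineered to express activated FGFR. RIPA lysates are bound overnight at 4 °C to high-bind plates. Plates are blocked 2 h at rt with 10% BSA. Detection uses phospho-Ser102 YB1 antibody (1.3 μg/mL, 2 h rt), then sulfo-tag goat anti-rabbit antibody (0.5 μg/mL, 2 h rt), then MSD read buffer.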

The target of series [2] is Ribosomal protein S6 kinase alpha-3 (Homo sapiens, UniProt P51812).
Ribosomal protein S6 kinase alpha-3 (Homo sapiens, UniProt P51812), sequence (P51812 whole entry): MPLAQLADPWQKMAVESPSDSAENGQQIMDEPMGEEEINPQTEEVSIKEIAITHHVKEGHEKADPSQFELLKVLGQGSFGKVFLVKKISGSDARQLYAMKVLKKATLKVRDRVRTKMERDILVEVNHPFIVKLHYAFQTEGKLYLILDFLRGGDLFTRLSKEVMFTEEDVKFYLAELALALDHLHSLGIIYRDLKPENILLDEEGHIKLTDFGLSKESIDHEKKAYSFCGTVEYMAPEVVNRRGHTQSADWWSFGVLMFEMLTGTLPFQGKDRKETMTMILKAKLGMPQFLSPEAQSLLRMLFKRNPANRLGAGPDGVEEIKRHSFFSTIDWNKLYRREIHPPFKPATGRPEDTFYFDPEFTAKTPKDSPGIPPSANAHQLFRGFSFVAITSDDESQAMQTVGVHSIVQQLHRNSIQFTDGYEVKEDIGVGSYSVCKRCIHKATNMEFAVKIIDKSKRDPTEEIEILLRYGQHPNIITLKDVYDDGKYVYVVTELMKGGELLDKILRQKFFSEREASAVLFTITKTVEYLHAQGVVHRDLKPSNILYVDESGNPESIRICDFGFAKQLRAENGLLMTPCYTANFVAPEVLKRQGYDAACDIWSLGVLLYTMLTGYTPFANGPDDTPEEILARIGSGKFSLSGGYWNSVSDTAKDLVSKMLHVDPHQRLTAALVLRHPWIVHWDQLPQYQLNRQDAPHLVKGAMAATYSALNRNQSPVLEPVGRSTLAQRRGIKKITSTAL
Series [3] can be described thus: Plasma half life in iv dosed Sprague-Dawley rat. It is filed as ADME, organism-based. The method, boiled down: (§1)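 Single-dose plasma pharmacokinetics in male Sprague-Dawley rats following intravenous administration.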
A short description of series [4]: Clearance in iv dosed Sprague-Dawley rat. It is filed as ADME, organism-based. To be noted: in vivo. In outline:
as §1

Series [5] is described as follows: Clearance in rat liver microsomes. To be noted: read-out: CLH. It counts as ADME. For orientation: Liver microsomes are vesicles of endoplasmic reticulum, rich in cytochrome P450 enzymes.
The nature of series [6]: Volume of distribution at steady state in iv dosed Sprague-Dawley rat. It is filed as ADME, organism-based. As to conditions: in vivo, read-out: Vdss. The method, boiled down:
as §1

Another series concerns Caco-2. Description: Permeability across human Caco2 cells. It counts as ADME, cell-based. A general note: Caco-2 monolayers are a common model of the intestinal barrier.
Series [7] addresses Ribosomal protein S6 kinase alpha-2 (Homo sapiens) (UniProt Q15349). Description: Binding affinity to DNA-tagged RSK3 N-terminal kinase domain (unknown origin) assessed as level of protein captured on solid support at 10 uM by qPCR analysis relative to control. In outline:
(§2)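 Competitive binding panel (KinomeScan) run at 10 μM test concentration, 96 kinases in the panel, or 442 in the expanded panel. Results are reported as […], where smaller values mean stronger binding.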
A general note: In qPCR the cycle at which signal appears reflects the starting amount.

Series [8] deals with Ribosomal protein S6 kinase alpha-1 (Homo sapiens) (UniProt Q15418). Description: Binding affinity to DNA-tagged RSK1 N-terminal kinase domain (unknown origin) assessed as level of protein captured on solid support at 10 uM by qPCR analysis relative to control. The method, boiled down: as §2
Ribosomal protein S6 kinase alpha-1 (Homo sapiens), sequence (Q15418 whole entry, the tested form may be a part): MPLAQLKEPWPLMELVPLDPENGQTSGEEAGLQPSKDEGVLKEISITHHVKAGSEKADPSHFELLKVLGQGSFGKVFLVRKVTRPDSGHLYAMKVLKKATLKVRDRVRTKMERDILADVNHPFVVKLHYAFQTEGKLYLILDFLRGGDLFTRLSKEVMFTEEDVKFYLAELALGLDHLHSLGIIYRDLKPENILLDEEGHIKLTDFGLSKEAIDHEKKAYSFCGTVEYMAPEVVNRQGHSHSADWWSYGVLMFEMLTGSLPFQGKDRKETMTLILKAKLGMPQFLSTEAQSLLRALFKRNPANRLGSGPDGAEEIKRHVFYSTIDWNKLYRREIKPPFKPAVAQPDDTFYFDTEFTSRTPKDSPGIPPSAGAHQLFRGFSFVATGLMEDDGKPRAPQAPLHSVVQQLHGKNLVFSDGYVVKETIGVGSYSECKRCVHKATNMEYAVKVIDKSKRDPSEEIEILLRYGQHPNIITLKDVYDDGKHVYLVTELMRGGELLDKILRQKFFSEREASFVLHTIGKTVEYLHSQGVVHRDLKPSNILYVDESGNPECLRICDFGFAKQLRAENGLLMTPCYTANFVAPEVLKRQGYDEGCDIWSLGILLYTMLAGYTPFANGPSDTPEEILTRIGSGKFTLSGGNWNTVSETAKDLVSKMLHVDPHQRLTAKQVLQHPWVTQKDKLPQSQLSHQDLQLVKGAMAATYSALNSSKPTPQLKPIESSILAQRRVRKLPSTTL
Series [9] addresses Ribosomal protein S6 kinase alpha-6 (Homo sapiens) (UniProt Q9UK32). The series is described as follows: Binding affinity to DNA-tagged RSK4 N-terminal kinase domain (unknown origin) assessed as level of protein captured on solid support at 10 uM by qPCR analysis relative to control. In outline: as §2
Series [10] addresses Serine/threonine-protein kinase PLK1 (Homo sapiens) (UniProt P53350). Description: Binding affinity to DNA-tagged PLK (unknown origin) at 10 uM by qPCR analysis. In outline:
as §2

In general, EC50 refers to the concentration giving half of the maximal effect. In general, IC50 refers to the concentration at which inhibition is half-maximal. A high value points to lower potency. A word on the half-life: it is the time in which the quantity being followed falls by half. A higher half-life goes with slow loss. The clearance is the rate of elimination divided by the concentration. Higher therefore signals a high capacity for elimination.

Ribosomal protein S6 kinase alpha-3 (Mus musculus, UniProt P18654), sequence (P18654 whole entry): as the sequence (P51812 whole entry) above, with V45G counted along it
Serine/threonine-protein kinase PLK1 (Homo sapiens), sequence (P53350 whole entry): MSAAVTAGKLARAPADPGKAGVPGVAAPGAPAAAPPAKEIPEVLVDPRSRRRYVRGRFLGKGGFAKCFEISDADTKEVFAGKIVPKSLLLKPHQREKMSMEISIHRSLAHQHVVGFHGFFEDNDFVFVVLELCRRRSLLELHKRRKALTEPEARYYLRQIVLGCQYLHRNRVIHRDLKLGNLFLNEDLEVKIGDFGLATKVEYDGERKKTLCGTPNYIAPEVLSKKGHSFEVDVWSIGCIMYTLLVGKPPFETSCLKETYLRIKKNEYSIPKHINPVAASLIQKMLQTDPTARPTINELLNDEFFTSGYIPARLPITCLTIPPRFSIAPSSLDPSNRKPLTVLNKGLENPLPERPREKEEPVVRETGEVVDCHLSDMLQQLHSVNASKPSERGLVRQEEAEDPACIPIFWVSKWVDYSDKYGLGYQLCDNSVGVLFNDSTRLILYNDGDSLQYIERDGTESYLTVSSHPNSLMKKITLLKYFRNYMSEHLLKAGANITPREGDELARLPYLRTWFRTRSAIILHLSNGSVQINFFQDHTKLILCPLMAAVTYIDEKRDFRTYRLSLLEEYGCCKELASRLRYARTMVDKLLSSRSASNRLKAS
Ribosomal protein S6 kinase alpha-2 (Homo sapiens), sequence (Q15349 whole entry, the tested form may be a part): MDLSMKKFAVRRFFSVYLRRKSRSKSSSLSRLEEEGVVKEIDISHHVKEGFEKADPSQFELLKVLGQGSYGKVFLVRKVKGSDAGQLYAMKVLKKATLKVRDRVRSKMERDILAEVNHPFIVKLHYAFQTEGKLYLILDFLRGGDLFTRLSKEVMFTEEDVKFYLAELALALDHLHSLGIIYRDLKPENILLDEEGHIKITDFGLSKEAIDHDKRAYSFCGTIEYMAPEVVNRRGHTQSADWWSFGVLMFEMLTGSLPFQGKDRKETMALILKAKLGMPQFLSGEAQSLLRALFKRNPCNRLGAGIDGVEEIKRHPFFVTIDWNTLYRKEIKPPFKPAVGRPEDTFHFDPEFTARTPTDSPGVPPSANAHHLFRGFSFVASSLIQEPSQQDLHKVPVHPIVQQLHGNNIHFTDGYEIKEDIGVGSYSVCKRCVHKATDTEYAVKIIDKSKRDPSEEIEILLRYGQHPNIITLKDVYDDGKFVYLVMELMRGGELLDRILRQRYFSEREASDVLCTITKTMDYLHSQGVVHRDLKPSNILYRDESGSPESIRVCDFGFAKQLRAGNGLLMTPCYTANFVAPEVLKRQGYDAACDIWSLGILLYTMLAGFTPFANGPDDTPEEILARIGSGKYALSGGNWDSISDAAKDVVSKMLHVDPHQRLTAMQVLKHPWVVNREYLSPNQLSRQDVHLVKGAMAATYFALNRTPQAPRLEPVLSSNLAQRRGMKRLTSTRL
Ribosomal protein S6 kinase alpha-6 (Homo sapiens), sequence (Q9UK32 whole entry, the tested form may be a part): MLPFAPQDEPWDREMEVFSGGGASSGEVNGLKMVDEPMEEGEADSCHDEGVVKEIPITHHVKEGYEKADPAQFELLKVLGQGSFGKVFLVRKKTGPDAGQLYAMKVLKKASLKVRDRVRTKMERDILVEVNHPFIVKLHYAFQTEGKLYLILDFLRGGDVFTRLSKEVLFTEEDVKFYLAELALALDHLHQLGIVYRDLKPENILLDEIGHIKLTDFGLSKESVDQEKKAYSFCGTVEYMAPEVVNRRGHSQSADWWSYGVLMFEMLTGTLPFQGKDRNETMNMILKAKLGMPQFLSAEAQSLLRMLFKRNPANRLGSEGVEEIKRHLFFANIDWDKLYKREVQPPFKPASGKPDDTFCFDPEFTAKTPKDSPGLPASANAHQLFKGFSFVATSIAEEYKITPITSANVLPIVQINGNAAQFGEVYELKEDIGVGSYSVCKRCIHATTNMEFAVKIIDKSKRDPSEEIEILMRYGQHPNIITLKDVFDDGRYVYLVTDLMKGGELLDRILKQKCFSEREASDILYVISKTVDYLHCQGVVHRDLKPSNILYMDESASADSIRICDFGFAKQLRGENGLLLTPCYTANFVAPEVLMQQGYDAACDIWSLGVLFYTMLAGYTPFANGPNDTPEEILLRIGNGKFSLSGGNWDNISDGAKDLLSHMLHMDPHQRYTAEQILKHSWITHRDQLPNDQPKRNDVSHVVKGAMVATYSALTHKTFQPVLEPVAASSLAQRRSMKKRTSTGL

Regarding `Cc1cccc(-c2ccncc2-c2cc(F)c(O)c(F)c2)c1`, in [1], the EC50 amounted to 4100 nM. This molecule also returned an IC50 in [2] of 32 nM.
On the same counts, the results for `Cc1ccc(-c2ccncc2-c2cc(F)c(O)c(F)c2)cc1` are 1600 nM and 7 nM.
With `Oc1c(F)cc(-c2cnccc2-c2ccc(N3CCNCC3)cc2)cc1F`, the EC50 in [1] came out at 140 nM. Moreover, in series [2], the IC50 was 6 nM.
For `Cc1ccc(-c2nc(NC(C)C)ncc2-c2cc(F)c(O)c(F)c2)cc1` the same measures were 1500 nM and 23 nM.
For `Oc1ccc(-c2cn[nH]c2-c2ccccc2)cc1` the same measures were > 20000 nM and 2500 nM.
Regarding `COc1cccc(-c2ccncc2-c2cc(F)c(O)c(F)c2)c1`, the EC50 in [1] was 5600 nM. The IC50 in [2] was 46 nM.
For `CNc1ncc(-c2cc(F)c(O)c(F)c2)c(-c2ccc(C)cc2)n1` the same measures were 690 nM and 13 nM.
For `CC(C)c1ccncc1-c1cc(F)c(O)c(F)c1` the same measures were > 20000 nM and 780 nM.
`CN1CCN(c2ccc(-c3ccncc3-c3cc(F)c(O)c(F)c3)cc2)CC1` gave a half-life in series [3] of 13 min. In [4], the clearance stood at 166 mL/min/kg. The EC50 in series [1] came out at 340 nM. It took 5 nM to reach half-maximal inhibition in series [2] (IC50). Further, the microsomal CLint in [5] is 170 µL/min/mg. Further, in series [6], the Vd was 1.6 L/kg.
Regarding `Nc1n[nH]c(-c2ccc(O)cc2)c1-c1ccccc1`, the EC50 in series [1] amounted to 3200 nM. In series [2], this molecule came in with an IC50 of 53 nM.
For `CC(C)Nc1ncc(-c2cc(F)c(O)c(F)c2)c(-c2ccc(N3CCN(C)CC3)cc2)n1` the same measures were 610 nM and 20 nM.
In the case of `Oc1ccc(-c2cn[nH]c2-c2ccc(O)cc2)cc1`, in series [1], the EC50 turned out to be 2800 nM. For the same molecule, the IC50 in series [2] amounted to 24 nM. The permeability entry in the series on Caco-2 is “permeable”.
Regarding `COc1ccc(-c2ccncc2-c2cc(F)c(O)c(F)c2)cn1`, in [1], the EC50 worked out at 5300 nM. The same molecule registered an IC50 in series [2] of 80 nM.
Regarding `Oc1ccc(-c2ccncc2-c2cc(F)c(O)c(F)c2)cc1`, in series [1], the EC50 was determined as 6400 nM. This molecule returned an IC50 in [2] of 50 nM.
Consider `Oc1c(F)cc(-c2cnccc2-c2ccc(N3CCOCC3)cc2)cc1F`, for which the Activity was determined as 0.05% in [7], 0% in [8] and 0% in [9]. In addition, the outcome in series [10] was inactive. For the same molecule, the EC50 in [1] turned out to be 210 nM. For the same molecule, in [2], half-maximal inhibition (IC50) required 4 nM.
As to `Oc1c(F)cc(-c2cnccc2-c2ccc(F)cc2)cc1F`, the EC50 in [1] amounted to 10400 nM. Further, half-maximal inhibition in series [2] (IC50) required 94 nM.
Turning to `Oc1c(F)cc(-c2cnccc2C2CCNCC2)cc1F`, the EC50 in [1] is > 20000 nM. In addition, in series [2], the IC50 worked out at 2100 nM.
For `Oc1ccc(-c2cn[nH]c2-c2cc(F)c(O)c(F)c2)cc1` the same measures were 1400 nM and 6 nM.
On the same counts, the results for `CN1CCN(c2cccc(-c3ccncc3-c3cc(F)c(O)c(F)c3)c2)CC1` are 1100 nM and 4 nM.
As for `CC(C)CCN1c2nc(Nc3cc(F)c(O)c(F)c3)ncc2N(C)C(=O)[C@H]1C`, the result in series [10] was Active. The EC50 in series [1] came to 500 nM.
As for `Oc1ccc(-c2ccncc2-c2ccc(O)cc2)cc1`, the EC50 in series [1] was 9300 nM. Besides, in series [2], the IC50 turned out to be 180 nM. Moreover, the permeability result in the series with Caco-2 is listed as “permeable”.
With `Oc1c(F)cc(-c2cnccc2-c2ccccc2)cc1F`, in series [1], the EC50 worked out at 4200 nM. The molecule also gave an IC50 in series [2] of 60 nM.
On the same counts, the results for `CNc1cc(-c2ccc(N3CCN(C)CC3)cc2)c(-c2cc(F)c(O)c(F)c2)cn1` are 580 nM and 14 nM.
For `Oc1ccc(-c2[nH]ncc2-c2ccccc2)cc1` the same measures were > 20000 nM and 150 nM.
On the same counts, the results for `Oc1c(Cl)cc(-c2cnccc2-c2ccc(F)cc2)cc1Cl` are > 20000 nM and 4800 nM.
Turning to `CC(C)CNc1cc(-c2ccc(N3CCN(C)CC3)cc2)c(-c2cc(F)c(O)c(F)c2)cn1`, the EC50 in [1] was 2500 nM. Besides, the IC50 in series [2] was found to be 22 nM.
As for `Oc1c(F)cc(-c2cnccc2-c2cccc(-c3cn[nH]c3)c2)cc1F`, the EC50 in series [1] is 1100 nM. This molecule yielded an IC50 in series [2] of 5 nM.
In the case of `Cc1ccc(Nc2cc(-c3ccc(N4CCN(C)CC4)cc3)c(-c3cc(F)c(O)c(F)c3)cn2)cc1`, the EC50 in series [1] amounted to 690 nM. Half-maximal inhibition in series [2] (IC50) required 6 nM.
For `Cc1ccc(-c2nc(N)ncc2-c2cc(F)c(O)c(F)c2)cc1` the same measures were 360 nM and 10 nM.
For `NCCOc1cccc(-c2ccncc2-c2cc(F)c(O)c(F)c2)c1` the same measures were 490 nM and 4 nM.
On the same counts, the results for `Oc1c(F)cc(-c2cnccc2C2CCOCC2)cc1F` are 2200 nM and 130 nM.
Take `CNC(=O)c1ccc(-c2ccncc2-c2cc(F)c(O)c(F)c2)cc1`: the EC50 in series [1] came out at 2100 nM. This molecule also returned an IC50 in series [2] of 20 nM.
Consider `COc1ccc(-c2ccncc2-c2cc(F)c(O)c(F)c2)cc1`, for which, in series [1], the EC50 came to 1100 nM. Further, it took 8 nM to reach half-maximal inhibition in series [2] (IC50).
On the same counts, the results for `CN1CCN(c2ccc(-c3cc(N)ncc3-c3cc(F)c(O)c(F)c3)cc2)CC1` are 440 nM and 6 nM.
On the same counts, the results for `Oc1c(F)cc(-c2cnccc2-c2cccc(N3CCOCC3)c2)cc1F` are 2300 nM and 18 nM.
